Assay results reported in ChEMBL document CHEMBL5649170, “Sustained microglial depletion with CSF1R inhibitor impairs parenchymal plaque development in an Alzheimer's disease model” (Nat Commun, 2019).
Calls of active or inactive are those of the source. The rule behind the calls is not given here.

Legend:
Mus musculus [1] = assay: Antialzheimer activity in 5XFAD mouse assessed as time spent in open arm at 1200 ppm administered as rodent chow for 10 to 24 weeks by Elevated plus maze test (reference value: 34.1 to 208.9 sec); type: functional; details: route po, time 10-24 weeks
[2] = Effect on Siglech gene expression in wild type mouse cortex at 1200 ppm administered as rodent chow starting from 1.5 months and measured after 7 months by RNA-Seq analysis (reference value: 3.777 to 4.267 RPKM); type: functional; details: route po, time 5.5 months, 4015 h
[3] = Effect on Ctsz gene expression in 5XFAD mouse cortex at 1200 ppm administered as rodent chow starting from 1.5 months and measured after 7 months by RNA-Seq analysis (reference value: 27.650 to 42.003 RPKM); type: functional; details: route po, time 5.5 months, 4015 h
[4] = target: Serine/threonine-protein kinase BRSK1 (Homo sapiens, UniProt Q8TDC3); assay: Inhibition of BRSK1 (unknown origin)
[5] = Effect on Spi1 gene expression in 5XFAD mouse cortex at 1200 ppm administered as rodent chow starting from 1.5 months and measured after 7 months by RNA-Seq analysis (reference value: 1.689 to 2.928 RPKM); type: functional; details: route po, time 5.5 months, 4015 h
[6] = Effect on Siglech gene expression in wild type mouse thalamus at 1200 ppm administered as rodent chow starting from 1.5 months and measured after 7 months by RNA-Seq analysis (reference value: 2.864 to 4.605 RPKM); type: functional; details: route po, time 5.5 months, 4015 h
[7] = target: AMP-activated protein kinase (AMPK) alpha-1/beta-1/gamma-1 (Homo sapiens, UniProt P54619+Q13131+Q9Y478); assay: Inhibition of AMPK_A1/B1/G1 (unknown origin); type: protein-complex assay
Mus musculus [8] = assay: Antialzheimer activity in 5XFAD mouse assessed as time spent in center zone at 1200 ppm administered as rodent chow for 10 to 24 weeks by Open field test (reference value: 14.9 to 130.9 sec); type: functional; details: route po, time 10-24 weeks
[9] = target: Mitogen-activated protein kinase 12 (Homo sapiens, UniProt P53778); assay: Inhibition of MAPK12 (unknown origin)
[10] = Half-life in monkey at 1.35 mg/kg, iv administered as single dose; type: ADME, organism-based, Macaca mulatta; details: rhesus monkey, in vivo
[11] = target: Serine/threonine-protein kinase mTOR (Homo sapiens, UniProt P42345); assay: Inhibition of FRAP1 (unknown origin)
[12] = target: Receptor tyrosine-protein kinase erbB-4 (Homo sapiens, UniProt Q15303); assay: Inhibition of ERBB4 (unknown origin)
Mus musculus [13] = assay: Prevention of Nell2 gene downregulation in 5XFAD mouse hippocampus at 1200 ppm administered as rodent chow starting from 1.5 months and measured after 7 months by Nanostring analysis; type: functional, tissue-based; details: route po, time 5.5 months
Mus musculus [14] = assay: Antialzheimer activity in 5XFAD mouse assessed as iron reactivity by measuring hemosiderin intensity of prussian blue staining in […] cortex at 1200 ppm administered as rodent chow starting from 1.5 months and measured after 7 months by confocal microscopic analysis (reference value: 0.1 to 4.791 a.u.); type: functional; details: route po, time 5.5 months, 4015 h
Procedure, shortened: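 Wild-type or 5xFAD mice fed PLX5622 (1200 ppm) in AIN-76A chow from 1.5 months of age, examined in 4- and 7-month-old cohorts. Brain sections stained with a Prussian blue kit per kit instructions to detect iron deposits (microbleeds).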

[15] = target: Cyclin-dependent kinase 1/cyclin B1 (Homo sapiens, UniProt P06493); assay: Inhibition of CDK1/CyclinB (unknown origin); type: protein-complex assay
[16] = Effect on Rnf217 gene expression in wildtype mouse hippocampus assessed as percent change in Reads Per kilo base per Million mapped reads at 1200 ppm administered as rodent chow starting from 1.5 months and measured after 7 months by RNA-Seq analysis (reference value: 92.169 to 103.245 %); type: functional; details: route po, time 5.5 months, 4015 h
[17] = target: Serine/threonine-protein kinase PAK 5 (Homo sapiens, UniProt Q9P286); assay: Inhibition of PAK7 (unknown origin)
[18] = target: Protein kinase C gamma type (Homo sapiens, UniProt P05129); assay: Inhibition of PRKCG (unknown origin)
[19] = Oral bioavailability in dog at 45 mg/kg administered as single via gavage; type: ADME, organism-based, Canis lupus familiaris; details: in vivo
[20] = Effect on ccl6 gene expression in 5XFAD mouse thalamus at 1200 ppm administered as rodent chow starting from 1.5 months and measured after 7 months by RNA-Seq analysis (reference value: 3.667 to 7.093 RPKM); type: functional; details: route po, time 5.5 months, 4015 h
[21] = target: Glycogen synthase kinase-3 alpha (Homo sapiens, UniProt P49840); assay: Inhibition of GSK3A (unknown origin)
[22] = target: Casein kinase I isoform epsilon (Homo sapiens, UniProt P49674); assay: Inhibition of CSNK1E (unknown origin)
Mus musculus [23] = assay: Antialzheimer activity in 5XFAD mouse assessed as number of plaques in subiculum at 1200 ppm administered as rodent chow starting from 1.5 months and measured after 7 months by immunolabeling based confocal microscopic analysis (reference value: 139 to 212); type: functional; details: route po, time 5.5 months, 4015 h
[24] = AUC (0 to 24 hrs) in 5XFAD mouse plasma at 1200 ppm administered as rodent chow for 180 days; type: ADME, cell-free; details: route po, time 180 day
[25] = target: Cyclin-dependent kinase 5/CDK5 activator 1 (Homo sapiens, UniProt Q00535); assay: Inhibition of CDK5_p35 (unknown origin); type: protein-complex assay
Mus musculus [26] = assay: Antialzheimer activity in 5XFAD mouse assessed as pyroglutamte-3 immunoreactivity in thalamus at 1200 ppm administered as rodent chow for 24 weeks by immunolabeling based confocal microscopic analysis; type: functional, organism-based; details: route po
Mus musculus [27] = assay: Antialzheimer activity in 5XFAD mouse assessed as average plaque volume in retro spinal cortex at 1200 ppm administered as rodent chow starting from 1.5 months and measured after 7 months by Thio-S staining based confocal microscopic analysis (reference value: 1174.18 to 2460.96 microm3); type: functional; details: route po, time 5.5 months, 4015 h
[28] = target: Calcium/calmodulin-dependent protein kinase type II subunit beta (Homo sapiens, UniProt Q13554); assay: Inhibition of CAMK2B (unknown origin)
Mus musculus [29] = assay: Antialzheimer activity in 5XFAD mouse assessed as amyloidbeta38 level in detergent soluble thalamus fraction measured per microgram protein at 1200 ppm administered as rodent chow starting from 1.5 months and measured after 7 months by ELISA (reference value: 0 to 0.010 pg); type: functional; details: route po, time 5.5 months, 4015 h
Procedure, shortened: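 PLX5622 at 1200 ppm in chow given to 5xFAD mice from 1.5 months to 4 or 7 months of age; cortex and thalamus homogenized in TPER (detergent-soluble), pellets re-homogenized in 70% formic acid and spun 100,000 g, 1 h, 4 °C (insoluble); protein by Bradford/Lowry; Aβ species measured by Meso Scale electrochemiluminescence immunoassay, normalized to protein; n = 7–8 per group at 7 months.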

[30] = Inhibition of CDK2/CyclinA (unknown origin); set-up: species or system Homo sapiens
[31] = Cmax in female rat at 45 mg/kg, po administered as single dose via gavage; type: ADME, organism-based; details: in vivo
[32] = Effect on Spi1 gene expression in 5XFAD mouse thalamus at 1200 ppm administered as rodent chow starting from 1.5 months and measured after 7 months by RNA-Seq analysis (reference value: 2.107 to 3.285 RPKM); type: functional; details: route po, time 5.5 months, 4015 h

Sequence of Glycogen synthase kinase-3 alpha (P49840 whole entry, canonical isoform): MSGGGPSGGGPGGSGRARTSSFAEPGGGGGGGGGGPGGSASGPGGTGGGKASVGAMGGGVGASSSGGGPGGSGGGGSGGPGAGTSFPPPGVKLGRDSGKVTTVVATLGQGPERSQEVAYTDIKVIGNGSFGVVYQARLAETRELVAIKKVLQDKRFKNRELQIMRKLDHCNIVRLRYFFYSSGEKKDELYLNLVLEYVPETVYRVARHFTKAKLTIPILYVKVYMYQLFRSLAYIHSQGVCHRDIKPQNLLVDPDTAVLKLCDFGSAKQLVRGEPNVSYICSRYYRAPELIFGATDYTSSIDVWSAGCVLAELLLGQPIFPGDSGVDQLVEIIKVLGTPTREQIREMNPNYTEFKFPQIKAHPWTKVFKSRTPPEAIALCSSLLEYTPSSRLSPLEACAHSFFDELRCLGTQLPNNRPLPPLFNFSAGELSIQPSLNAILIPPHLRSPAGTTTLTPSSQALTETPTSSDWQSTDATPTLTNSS
Sequence of Cyclin-dependent kinase 5/CDK5 activator 1 (Q00535 whole entry): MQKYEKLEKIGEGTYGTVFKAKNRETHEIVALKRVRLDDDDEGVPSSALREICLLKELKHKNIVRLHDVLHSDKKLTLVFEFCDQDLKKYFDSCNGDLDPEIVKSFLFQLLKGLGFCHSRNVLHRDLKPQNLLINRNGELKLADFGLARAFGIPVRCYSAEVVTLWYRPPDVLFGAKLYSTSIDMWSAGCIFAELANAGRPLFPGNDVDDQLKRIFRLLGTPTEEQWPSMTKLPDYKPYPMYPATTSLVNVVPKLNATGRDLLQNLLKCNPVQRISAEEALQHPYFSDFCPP
Sequence of Cyclin-dependent kinase 5/CDK5 activator 1 (Q15078 whole entry, further chain): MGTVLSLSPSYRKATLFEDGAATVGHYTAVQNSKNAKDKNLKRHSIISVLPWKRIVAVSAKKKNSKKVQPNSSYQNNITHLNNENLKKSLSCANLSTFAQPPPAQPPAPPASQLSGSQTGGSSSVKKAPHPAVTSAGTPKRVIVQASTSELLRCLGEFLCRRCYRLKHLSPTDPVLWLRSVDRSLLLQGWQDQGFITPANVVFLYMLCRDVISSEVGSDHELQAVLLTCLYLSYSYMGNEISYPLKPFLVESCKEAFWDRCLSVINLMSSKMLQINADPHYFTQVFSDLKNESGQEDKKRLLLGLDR
Sequence of Serine/threonine-protein kinase PAK 5 (Q9P286 whole entry): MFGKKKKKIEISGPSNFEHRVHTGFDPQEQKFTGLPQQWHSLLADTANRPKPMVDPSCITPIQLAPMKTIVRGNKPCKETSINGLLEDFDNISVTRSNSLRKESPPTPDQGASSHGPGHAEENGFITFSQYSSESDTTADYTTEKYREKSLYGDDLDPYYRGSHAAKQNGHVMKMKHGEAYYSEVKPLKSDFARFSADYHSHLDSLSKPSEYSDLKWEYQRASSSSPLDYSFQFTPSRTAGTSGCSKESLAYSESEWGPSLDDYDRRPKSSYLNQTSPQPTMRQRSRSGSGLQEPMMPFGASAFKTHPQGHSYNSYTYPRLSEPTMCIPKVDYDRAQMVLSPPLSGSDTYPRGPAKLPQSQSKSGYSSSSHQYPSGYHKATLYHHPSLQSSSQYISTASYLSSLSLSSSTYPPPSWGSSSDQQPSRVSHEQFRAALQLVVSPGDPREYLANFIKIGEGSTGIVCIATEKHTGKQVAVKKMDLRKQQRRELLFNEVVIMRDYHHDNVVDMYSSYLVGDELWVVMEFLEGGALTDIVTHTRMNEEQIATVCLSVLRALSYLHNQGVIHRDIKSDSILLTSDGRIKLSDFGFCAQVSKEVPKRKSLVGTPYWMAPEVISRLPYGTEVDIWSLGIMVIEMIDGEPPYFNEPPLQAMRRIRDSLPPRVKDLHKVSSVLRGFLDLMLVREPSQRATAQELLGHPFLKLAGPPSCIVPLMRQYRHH
Sequence of Calcium/calmodulin-dependent protein kinase type II subunit beta (Q13554 whole entry): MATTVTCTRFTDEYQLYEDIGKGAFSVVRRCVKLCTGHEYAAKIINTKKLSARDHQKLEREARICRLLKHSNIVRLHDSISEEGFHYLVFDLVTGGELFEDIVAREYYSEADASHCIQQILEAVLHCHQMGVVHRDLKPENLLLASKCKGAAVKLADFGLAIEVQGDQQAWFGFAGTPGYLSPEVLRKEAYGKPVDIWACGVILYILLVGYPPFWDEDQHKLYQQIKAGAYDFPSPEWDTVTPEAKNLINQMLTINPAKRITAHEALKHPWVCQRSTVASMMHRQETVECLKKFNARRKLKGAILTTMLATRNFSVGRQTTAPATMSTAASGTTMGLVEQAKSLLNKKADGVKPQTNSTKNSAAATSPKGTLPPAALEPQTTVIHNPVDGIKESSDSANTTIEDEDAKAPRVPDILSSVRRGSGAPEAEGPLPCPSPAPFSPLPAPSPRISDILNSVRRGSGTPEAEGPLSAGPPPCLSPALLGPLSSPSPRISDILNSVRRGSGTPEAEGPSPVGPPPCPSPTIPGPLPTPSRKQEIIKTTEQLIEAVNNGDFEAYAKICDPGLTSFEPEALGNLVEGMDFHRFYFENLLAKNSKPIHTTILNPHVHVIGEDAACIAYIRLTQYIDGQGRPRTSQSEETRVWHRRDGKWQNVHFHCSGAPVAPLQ
Sequence of Cyclin-dependent kinase 1/cyclin B1 (P06493 whole entry): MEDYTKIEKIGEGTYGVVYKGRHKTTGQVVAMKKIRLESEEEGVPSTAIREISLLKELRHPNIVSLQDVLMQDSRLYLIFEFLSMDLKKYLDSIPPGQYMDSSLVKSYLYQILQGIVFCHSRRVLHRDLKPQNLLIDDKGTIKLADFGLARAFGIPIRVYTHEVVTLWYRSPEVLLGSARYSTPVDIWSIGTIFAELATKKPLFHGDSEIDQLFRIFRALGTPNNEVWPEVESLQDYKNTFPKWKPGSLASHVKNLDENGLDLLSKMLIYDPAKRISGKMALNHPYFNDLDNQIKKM
Sequence of Cyclin-dependent kinase 1/cyclin B1 (P14635 whole entry, further chain): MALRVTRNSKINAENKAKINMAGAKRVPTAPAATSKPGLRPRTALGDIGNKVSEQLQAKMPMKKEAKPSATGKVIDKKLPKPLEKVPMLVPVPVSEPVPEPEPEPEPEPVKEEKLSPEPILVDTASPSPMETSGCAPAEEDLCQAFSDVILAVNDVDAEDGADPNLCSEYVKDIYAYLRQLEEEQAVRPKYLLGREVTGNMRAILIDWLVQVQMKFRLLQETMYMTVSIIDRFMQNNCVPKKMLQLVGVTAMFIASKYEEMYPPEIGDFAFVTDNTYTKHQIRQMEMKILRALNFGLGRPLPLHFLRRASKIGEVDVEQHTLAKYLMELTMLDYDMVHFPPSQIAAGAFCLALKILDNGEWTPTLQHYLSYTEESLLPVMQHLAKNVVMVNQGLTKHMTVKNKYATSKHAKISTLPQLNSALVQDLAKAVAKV
Sequence of Serine/threonine-protein kinase BRSK1 (Q8TDC3 whole entry): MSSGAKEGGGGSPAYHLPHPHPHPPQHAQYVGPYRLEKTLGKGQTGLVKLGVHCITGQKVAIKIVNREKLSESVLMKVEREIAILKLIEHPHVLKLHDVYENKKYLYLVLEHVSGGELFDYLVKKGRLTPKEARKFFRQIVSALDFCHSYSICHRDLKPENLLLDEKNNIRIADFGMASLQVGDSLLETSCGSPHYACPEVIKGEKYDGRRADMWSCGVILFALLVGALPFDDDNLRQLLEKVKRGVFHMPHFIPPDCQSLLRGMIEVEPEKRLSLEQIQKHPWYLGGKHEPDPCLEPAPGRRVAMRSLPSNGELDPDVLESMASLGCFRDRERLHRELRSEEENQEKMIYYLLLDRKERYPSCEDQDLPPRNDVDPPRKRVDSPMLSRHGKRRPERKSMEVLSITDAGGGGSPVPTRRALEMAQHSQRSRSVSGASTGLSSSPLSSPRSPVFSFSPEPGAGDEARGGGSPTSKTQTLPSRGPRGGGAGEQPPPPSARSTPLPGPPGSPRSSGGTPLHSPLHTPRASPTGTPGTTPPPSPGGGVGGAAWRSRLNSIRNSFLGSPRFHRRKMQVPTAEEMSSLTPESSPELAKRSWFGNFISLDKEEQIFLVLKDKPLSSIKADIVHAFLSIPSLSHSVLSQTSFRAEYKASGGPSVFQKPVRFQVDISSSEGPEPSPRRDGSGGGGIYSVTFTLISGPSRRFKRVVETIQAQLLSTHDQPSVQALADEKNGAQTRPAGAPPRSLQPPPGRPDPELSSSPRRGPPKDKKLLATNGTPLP

## COc1ncc(F)cc1CNc1ccc(Cc2c[nH]c3ncc(C)cc23)c(F)n1 [PLX-5622]
Mus musculus [1]
  Time: 157.6 s
[2]
  Activity: 0 RPKM
[3]
  Activity: 13.681 RPKM
[4]
  IC50: > 1 µM
[5]
  Activity: 0.13 RPKM
[6]
  Activity: 0 RPKM
[7]
  IC50: > 1 µM
Mus musculus [8]
  Time: 32.4 s
[9]
  IC50: > 1 µM
[10]
  half-life: 2.2 h
[11]
  IC50: > 1 µM
[12]
  IC50: > 1 µM
Mus musculus [13]
  Activity: Active
Mus musculus [14]
  Flu intensity: 2.499 a.u.
[15]
  IC50: > 1 µM
[16]
  Activity: 69.868%
[17]
  IC50: > 1 µM
[18]
  IC50: > 1 µM
[19]
  bioavailability: 34%
[20]
  Activity: 0 RPKM
[21]
  IC50: > 1 µM
[22]
  IC50: > 1 µM
Mus musculus [23]
  Activity: 97
[24]
  AUC at 4320 h: 218 µg·h/mL
[25]
  IC50: > 1 µM
Mus musculus [26]
  Activity: Active
Mus musculus [27]
  Activity: 622.98 um3
[28]
  IC50: > 1 µM
Mus musculus [29]
  Activity: 0 pg
[30]
  IC50: > 1 µM
[31]
  Cmax: 15600 ng/mL
[32]
  Activity: 0 RPKM
